# Screens: PubChem BioAssay, several laboratories
# Only some compounds are listed: those with a hit (about 3.8% of all), similar ones and a draw of the others.
# GPR7 antagonist: antagonists of human GPR7 (neuropeptides B/W receptor 1). P48145. GPR7-expressing cells, fluorescence antagonist assay. inhibition, % at 4.4 µM. 290,000 compounds, 1.1% hits. AID 1861; in the data active = inhibition above about 16%, passing the limit was not always enough;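 note: cells stimulated with the agonist NPW; 0% = agonist with vehicle and 100% = vehicle without agonist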
# OX1R antag-1: antagonists of human orexin 1 receptor (OX1R) | 330,000 compounds, 1.8% hits | O43613 | OX1R-expressing cells, FRET antagonist read-out | inhibition, % at 6.6 µM; in the data active = inhibition mostly above about 38%, no sharp cut-off; inactive = mostly below about 40%;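 note: 0% = agonist challenge alone and 100% = reference antagonist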
# Target sequence (O43613 whole entry, looked up): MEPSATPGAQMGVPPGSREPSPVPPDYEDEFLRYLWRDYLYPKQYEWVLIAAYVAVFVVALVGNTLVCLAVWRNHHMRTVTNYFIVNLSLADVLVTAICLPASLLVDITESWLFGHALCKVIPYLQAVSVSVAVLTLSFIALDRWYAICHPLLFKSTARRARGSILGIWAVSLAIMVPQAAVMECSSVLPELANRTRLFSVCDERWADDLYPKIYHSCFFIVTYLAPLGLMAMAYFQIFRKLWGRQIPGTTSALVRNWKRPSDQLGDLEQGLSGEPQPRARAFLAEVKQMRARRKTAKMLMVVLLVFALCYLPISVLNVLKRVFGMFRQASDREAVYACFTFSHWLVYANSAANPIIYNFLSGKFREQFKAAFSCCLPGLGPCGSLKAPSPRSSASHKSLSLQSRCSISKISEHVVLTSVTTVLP
# CHO parental Ca: counter-screen for OX1R antagonists: effect in parental CHO cells; parental CHO-K1, ATP-induced calcium, Fluo-8 fluorescence; 330,000 compounds, 0.63% hits; inhibition, % at 5.6 µM;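 active = inhibition above that plate's mean sample inhibition plus 3 SD, cut at about 26% in these data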;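 note: 0% = ATP-challenged DMSO wells and 100% = DMSO wells without ATP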
#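 Assay system – parental CHO cells · Reagent – ATP stimulus · Detection – intracellular calcium via Fluo-8 no-wash fluorescent dye · Evaluation – percent inhibition of ATP-evoked calcium rise, normalized to controls · Controls – ATP wells versus no-ATP DMSO wells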
# OX1R antag-2: blocks the human orexin 1 receptor; O43613; CHO/OX1R cells, Fluo-8 calcium fluorescence, orexin A; inhibition, % at 5 µM; 330,000 compounds, 0.43% hits; AID 434989;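 active = inhibition above its plate's threshold, mean inhibition of all tested compounds on the plate plus 3 SD, cut at about 37% in these data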;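 note: 0% = orexin A challenge wells and 100% = SB-334867-A antagonist wells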
# MPTP inh: permeability transition pore inhibition; inhibition, % at 10 µM; 360,000 compounds, 1.4% hits; isolated mouse mitochondria, Ca2+ swelling absorbance, 30 min;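 active = inhibition of 50% or more, scaled per plate between neutral and stimulator controls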;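 note: 0% = DMSO wells given calcium and 100% = 1 mM EGTA wells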
# MPTP counter: Rhodamine 123 counter-screen of mitochondrial pore hits | isolated mitochondria, membrane potential, Rhodamine 123 fluorescence | AID 624504 | 5,000 compounds, 78% hits | shares compounds with MPTP inh | inhibition, % at 10 µM; in the data active = inhibition above about 22%;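 note: 0% = DMSO vehicle and 100% = positive control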
# * hit, by the source's call; nt = not tested or not shown.
SMILES,GPR7 antagonist,OX1R antag-1,CHO parental Ca,OX1R antag-2,MPTP inh,MPTP counter
O=[N+]([O-])c1ccc2nc(-c3ccc(Cl)cc3)[nH]c2c1,24.1*,24.9,20.0,11.8,92.5*,86.1*
Cc1ccccc1CCN(C(=O)c1csnn1)C(C(=O)NC1CCCC1)c1ccco1 (configuration not stated),6.4,40.2,-17.1,-18.3,0.2,nt
COc1ccc(OC)c(NS(=O)(=O)c2ccc(Cl)s2)c1,6.4,7.0,-2.6,-6.6,2.2,nt
Cn1c(SCC#N)nnc1-c1cnccn1,-4.0,6.5,-4.4,3.2,0.6,nt
CC(=O)Nc1ccc(S(=O)(=O)NNC(=O)c2ccc([N+](=O)[O-])cc2)cc1,-8.7,18.6,-8.7,-15.4,0.1,nt
C[C@H]1c2cccc(O)c2C(=O)C2C(=O)C3(O)C(=O)C(C(N)=O)C(=O)[C@@H](N(C)C)[C@@H]3[C@@H](O)[C@@H]21 (some centres not stated),nt,2.8,-0.3,-6.5,89.7*,5.4
O=C1c2ccccc2CCc2ccccc21,nt,nt,nt,nt,-0.5,nt
Cn1c(=O)c2cc(NC(=O)CCc3cccnc3)ccc2n1Cc1cccc(C(F)(F)F)c1,nt,nt,nt,nt,-0.2,nt
c1nc(N2CCOCC2)c2c3c(sc2n1)CCCC3,-14.3,8.9,-13.3,-17.8,7.7,nt
CCSc1nsc(NC(=O)Nc2ccccc2Cl)n1,nt,nt,nt,nt,63.0*,89.8*
N=c1c(S(=O)(=O)c2ccccc2)cc2c(=O)n3ccccc3nc2n1CCN1CCOCC1,2.4,nt,nt,nt,nt,nt
O=[N+]([O-])c1ccc2nc(-c3ccc(Cl)cc3)n(OCc3ccccc3)c2c1,3.7,14.5,-11.1,-5.0,88.8*,93.6*
O=C(Nc1ccc(Br)cc1Br)C1CC(=O)N(Cc2ccccc2)C1 (configuration not stated),-8.6,4.0,-23.4,-24.4,0.6,nt
O=[N+]([O-])c1ccc(N/N=C/C=C/c2ccco2)cc1,nt,10.8,12.7,18.1,75.8*,70.4*
O=C(NCCCCc1ccccc1)Nc1cccc(F)c1,-24.2,6.9,24.1,2.8,56.5*,95.9*
CC(C)(C)c1ccc(N/N=C(\C#N)S(=O)(=O)C(C)(C)C)cc1,-6.7,29.1,7.3,-4.0,86.3*,86.4*
Cc1nnsc1C(=O)N/N=C/c1ccc2ccccc2c1O,-2.1,63.9,22.6,23.3,56.2*,55.8*
Cc1ccc(Cl)cc1NC(=O)Cn1c(C)csc1=O,nt,5.3,-4.6,-9.9,-1.9,nt
Cc1cc(C)n(CCNC(=O)c2cc(COc3ccc4ncccc4c3)on2)n1,-9.3,24.4,11.2,-18.3,63.4*,37.3*
O=C(NNc1ccc([N+](=O)[O-])cn1)Nc1ccc(N=Nc2ccccc2)cc1,nt,nt,nt,nt,91.2*,64.1*
N/C(=N\S(=O)(=O)c1cc(C(F)(F)F)cc(C(F)(F)F)c1)c1ccc(Cl)cc1,-6.2,15.4,3.8,-3.5,83.1*,88.4*
Cc1cc(C)cc(C(=O)N(NC(=O)Nc2ccc(Cl)cc2)C(C)(C)C)c1,5.5,23.9,-0.7,16.8,97.2*,98.5*
COc1cc(CSc2nnnn2-c2ccc(C)cc2)cc(OC)c1OC,7.6,28.9,0.4,32.7,91.9*,88.6*
CCN(C(=O)COC(=O)CCn1c(C)csc1=O)c1c(N)n(Cc2ccccc2)c(=O)[nH]c1=O,nt,0.5,-12.4,-10.4,-0.2,nt
CCCCCn1nnc2c(=O)oc3ccccc3c21,18.1,9.3,-10.2,-10.1,-0.4,nt
SMILES,GPR7 antagonist,OX1R antag-1,CHO parental Ca,OX1R antag-2,MPTP inh,MPTP counter
Cc1cc(NC(=O)Nc2cccc(C(F)(F)F)c2)n(C)n1,-5.0,14.0,2.5,2.2,72.5*,77.0*
Cc1cc(C(=O)NC2CCCN(Cc3ccccc3F)C2)n[nH]1 (configuration not stated),-13.7,-9.9,-8.1,-12.5,0.9,nt
Cc1c(Cl)cccc1NC(=S)NCCc1ccc(F)cc1,-9.1,7.3,-12.7,-31.4,32.3,nt
S=C(NCCSCc1ccccc1Cl)Nc1ccccc1,-15.3,24.3,-2.9,-9.0,81.6*,104.1*
Cc1ccc(N=Cc2c(O)c3ccccc3oc2=O)c(C)c1,-13.2,2.5,-7.8,-9.0,0.1,nt
Fc1ccc(CNC(=S)Nc2ccc(Cl)cc2Cl)cc1,-10.0,27.6,17.9,3.1,100.1*,106.4*
